Experiment [1] in a line: Antileukemic activity against Murine P388 lymphocytic leukemia, body weight difference of the test animals compared to control group A animals at a dose of 25 mg/kg. Type of experiment: functional, Mus musculus. More on the design: unit not given here. The essentials:
(§1)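 CD2F1 mice implanted intraperitoneally with ascitic fluid carrying ca. 1×10^6 P388 cells, under the NCI protocol. Dosing was intraperitoneal, starting 24 h after inoculation, then every 24 h for five doses in total. The body weight difference of treated mice is taken against untreated controls. Toxicity day survivors are the mice alive at day five out of those tested.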

Experiment [2] is described as follows: Antileukemic activity against Murine P388 lymphocytic leukemia, body weight difference of the test animals compared to control group A animals at a dose of 50 mg/kg. More on the design: unit not given here. Type of experiment: functional, Mus musculus. In outline: as §1
Experiment [3] is described as follows: Antileukemic activity against Murine P388 lymphocytic leukemia, body weight difference of the test animals compared to control group A animals at a dose of 6.25 mg/kg. Type of experiment: functional, Mus musculus. The essentials: as §1
A short description of experiment [4]: Antileukemic activity against Murine P388 lymphocytic leukemia, body weight difference of the test animals compared to control group B animals at a dose of 12.5 mg/kg. More on the design: unit not given here. In kind it is functional, Mus musculus. In outline: as §1
Experiment [5] in a line: Antileukemic activity against Murine P388 lymphocytic leukemia, body weight difference of the test animals compared to control group B animals at a dose of 50 mg/kg. Type of experiment: functional, Mus musculus. More on the design: unit not given here. The essentials: as §1
A short description of experiment [6]: Toxicity day survivors expressed as number of animals that survived to day five/ number of test animals under control group A at a dose of 100 mg/kg; 6 survived out of 6. In kind it is functional, Mus musculus.
The nature of experiment [7]: Toxicity day survivors expressed as number of animals that survived to day five/ number of test animals under control group A at a dose of 25 mg/kg; 6 survived out of 6. Type of experiment: functional, Mus musculus.
Experiment [8] in a line: Log cell population relative to cell population at the beginning of treatment compared to control group C at a dose of 100 mg/kg. In kind it is functional, Mus musculus.
Experiment [9] in a line: Toxicity day survivors expressed as number of animals that survived to day five/ number of test animals under control group B at a dose of 50 mg/kg; 6 survived out of 6. Type of experiment: functional, Mus musculus.
Experiment [10] is described as follows: Toxicity day survivors expressed as number of animals that survived to day five/ number of test animals under control group C at a dose of 6.25 mg/kg; 6 survived out of 6. Type of experiment: functional, Mus musculus.
The nature of experiment [11]: Percent increase in life span of test animals compared to untreated tumor-bearing control group A animals at a dose of 12.5 mg/kg. In kind it is functional. The settings on record: Mus musculus.
A short description of experiment [12]: Percent increase in life span of test animals compared to untreated tumor-bearing control group B animals at a dose of 6.25 mg/kg. In kind it is functional. The settings on record: Mus musculus.
Experiment [13] concerns P388. The experiment is described as follows: Log cell population relative to cell population at the beginning of treatment compared to control group A at a dose of 25 mg/kg. In kind it is functional, Mus musculus.
Experiment [14] deals with P388. The experiment is described as follows: Log cell population relative to cell population at the beginning of treatment compared to control group B at a dose of 6.25 mg/kg. Type of experiment: functional, Mus musculus.
For experiment [15], the system named is P388. The experiment is described as follows: Log cell population relative to cell population at the beginning of treatment compared to control group C at a dose of 50 mg/kg. In kind it is functional, Mus musculus.
The test system of experiment [16] is P388. Nature of the experiment: Log cell population relative to cell population at the beginning of treatment compared to control group C at a dose of 6.25 mg/kg. In kind it is functional, Mus musculus.

Structures are written as SMILES.

These results are taken from ChEMBL document CHEMBL1123648, “Synthesis, chemical reactivity, and antileukemic activity of 5-substituted 6,7-bis(hydroxymethyl)pyrrolo[1,2-c]thiazole biscarbamates and the corresponding sulfoxides and sulfones” (1987).

By ILS is commonly meant the gain in survival time of treated over control animals, in per cent. Turning to `CC(C)NC(=O)OCc1c(COC(=O)NC(C)C)c(-c2ccc(Cl)c(Cl)c2)n2c1CCC2`, the BWD in experiment [1] is recorded as -1.7; in [2] it was -2.6; in experiment [3], 0; in [4], -1.9; in experiment [5] it was -3.1. In addition, the TDS in [6], in experiment [7], in [9] and in experiment [10] was 6 throughout. Also, the KE in experiment [8] was more than 6.68; in experiment [13], 2.81; in experiment [14] it was 0.69; in experiment [15] it was 5.27; in experiment [16], -0.55. In [11], this molecule showed an increase in life span (ILS) at 12.5 mg/kg of 56%. Besides, the ILS at 6.25 mg/kg in [12] amounted to 41%.
